From ChEMBL document CHEMBL4342472, “Investigation of Inactive-State κ Opioid Receptor Homodimerization via Single-Molecule Microscopy Using New Antagonistic Fluorescent Probes” (J Med Chem, 2020)
The source made the active and inactive calls. The calls are words filed in the database; no cut-off is given here.

What was measured:
[1] = molecular target: T1, Kappa-type opioid receptor (Homo sapiens, UniProt P41145); assay: Binding affinity to recombinant human KOR expressed in CHOK1 cells assessed as compound-coupled receptor mobility by measuring distribution in sub-diffusion phase at 100 nM measured after 20 mins by TIRF-SMM based TA-MSD analysis; type: cell-based
Outline: (§1)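 Wild-type human KOR transiently transfected into CHO-K1 cells (Lipofectamine 2000); labelled 4 h post-transfection with probe at 100 nM for 20 min, washed in HEPES imaging buffer pH 7.3 and imaged by TIRF at 20 °C. Trajectories from automated particle tracking; time-averaged MSD of individual trajectories fitted to obtain diffusion coefficient and assign motion class.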

[2] = molecular target: T1, Kappa-type opioid receptor; assay: Binding affinity to recombinant human KOR transiently expressed in CHOK1 cells measured after 20 mins by TIRF microscopic analysis; type: cell-based
Outline: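 Saturation binding on CHO-K1 cells transiently expressing human KOR (24 h post-transfection): 20 min incubation at 37 °C with each ligand concentration in complete medium, one wash in HEPES buffer pH 7.3, TIRF imaging. Mean whole-cell intensity (>30 cells per concentration), normalized to highest concentration, fitted by nonlinear regression for Kd; three replicates.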

[3] = molecular target: T1, Kappa-type opioid receptor; assay: Binding affinity to recombinant human KOR expressed in CHOK1 cells assessed as compound-coupled receptor mobility by measuring distribution in normal diffusion phase at 100 nM measured after 20 mins by TIRF-SMM based TA-MSD analysis; type: cell-based; outline: as §1
[4] = molecular target: T1, Kappa-type opioid receptor; assay: Partial agonist activity at EA-tagged beta-arrestin2 fused KOR (unknown origin) stably expressed in HEK293 cells assessed as induction of beta-arrestin2 recruitment measured after 300 mins by chemiluminescence assay; type: cell-based
Outline: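 PathHunter: HEK-293 cells stably expressing EA-tagged β-arrestin-2, transiently transfected with ProLink-tagged KOR-PK2; plated after 24 h, held a further 24 h at 37 °C. Compounds 1 pM to 10 μM final, 300 min at 37 °C, then detection mix 60 min at room temperature; chemiluminescence normalized to basal and dynorphin A maximum, nonlinear regression.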

[5] = molecular target: T1, Kappa-type opioid receptor; assay: Binding affinity to recombinant human KOR expressed in CHOK1 cells assessed as time of KOR colocalization in cell surface at 100 nM by single molecule microscopic analysis; type: cell-based
Outline: (§2)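 Human KOR transiently expressed in CHO-K1 cells, labelled 4 h post-transfection with Cy5 probe (10 nM) and Cy3 probe (100 nM), rapid wash, TIRF single-molecule imaging at 20 °C in HEPES buffer pH 7.3. Particles tracked automatically; observed co-localization durations deconvolved (Lucy-Richardson) against a CD86-SNAP (SiR-labelled) non-interacting control.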

Homo sapiens [6] = species: Homo sapiens; assay: Selectivity ratio of Ki for displacement of [3H]-diprenorphine from recombinant human DOR transiently expressed in HEK293 cell membranes to Ki for displacement of [3H]-diprenorphine from recombinant human KOR transiently expressed in HEK293 cell membranes
Outline: (§3)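 Membranes from HEK293T cells transiently transfected with human DOR, KOR or MOR; [3H]diprenorphine final 0.3 nM (DOR, KOR) or 0.2-0.3 nM (MOR) with varying competitor, 60 min at 37 °C in Tris/MgCl2/EDTA buffer pH 7.4. Nonspecific binding with 10 μM naloxone; IC50 by nonlinear regression converted to Ki via Cheng-Prusoff; selectivity as Ki ratio.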

[7] = molecular target: T1, Kappa-type opioid receptor; assay: Displacement of [3H]-diprenorphine from recombinant human KOR transiently expressed in HEK293 cell membranes measured after 60 mins; outline: as §3
[8] = molecular target: T1, Kappa-type opioid receptor; assay: Binding affinity to recombinant human KOR expressed in CHOK1 cells assessed as compound-coupled receptor mobility by measuring distribution in immobile phase at 100 nM measured after 20 mins by TIRF-SMM based TA-MSD analysis; type: cell-based; outline: as §1
[9] = molecular target: Delta-type opioid receptor (Homo sapiens, UniProt P41143); assay: Displacement of [3H]-diprenorphine from recombinant human DOR transiently expressed in HEK293 cell membranes measured after 60 mins; outline: as §3
[10] = molecular target: T1, Kappa-type opioid receptor; assay: Inverse agonist activity at recombinant human KOR transiently expressed in HEK293T cells co-expressing G-alphaqi assessed as reduction in dynorphin A-stimulated inositol phosphate accumulation measured after 180 mins by HTRF assay; type: functional, cell-based
[11] = molecular target: T1, Kappa-type opioid receptor; assay: Binding affinity to recombinant human KOR expressed in CHOK1 cells assessed as compound-coupled receptor mobility by measuring distribution in super diffusion phase at 100 nM measured after 20 mins by TIRF-SMM based TA-MSD analysis; type: cell-based; outline: as §1
Homo sapiens [12] = species: Homo sapiens; assay: Selectivity ratio of Ki for displacement of [3H]-diprenorphine from recombinant human MOR transiently expressed in HEK293 cell membranes to Ki for displacement of [3H]-diprenorphine from recombinant human KOR transiently expressed in HEK293 cell membranes; outline: as §3
Mu-type opioid receptor = Mu-type opioid receptor (Homo sapiens, UniProt P35372); assay: Displacement of [3H]-diprenorphine from recombinant human MOR transiently expressed in HEK293 cell membranes measured after 60 mins; outline: as §3
[13] = molecular target: T1, Kappa-type opioid receptor; assay: Binding affinity to recombinant human KOR transiently expressed in CHOK1 cells at 50 nM measured 20 mins post compound washout by TIRF microscopic analysis relative to control; type: cell-based
Outline: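 CHO-K1 cells transiently expressing human KOR, 24 h post-transfection; incubated 20 min at 37 °C with 50 nM fluorescent ligand in complete medium, then washed on-stage with fresh imaging buffer. TIRF images of the same cell taken every minute over 20 min; cell ROI intensity compared with pre-wash image, bleaching control included; triplicate experiments.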

[14] = molecular target: T1, Kappa-type opioid receptor; assay: Binding affinity to recombinant human KOR expressed in CHOK1 cells assessed as time of KOR colocalization in cell surface at 10 nM by single molecule microscopic analysis; type: cell-based; outline: as §2

Sequence of Delta-type opioid receptor (P41143 whole entry): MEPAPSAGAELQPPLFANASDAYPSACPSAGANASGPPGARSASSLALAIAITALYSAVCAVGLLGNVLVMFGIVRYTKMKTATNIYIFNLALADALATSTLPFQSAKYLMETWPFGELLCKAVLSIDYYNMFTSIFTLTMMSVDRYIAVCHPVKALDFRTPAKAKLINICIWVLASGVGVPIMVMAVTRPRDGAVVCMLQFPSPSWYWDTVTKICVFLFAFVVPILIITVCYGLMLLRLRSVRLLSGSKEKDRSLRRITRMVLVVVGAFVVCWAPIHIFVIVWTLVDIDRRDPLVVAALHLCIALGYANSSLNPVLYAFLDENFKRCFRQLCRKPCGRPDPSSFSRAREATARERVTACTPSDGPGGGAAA
Sequence of Mu-type opioid receptor (P35372 whole entry): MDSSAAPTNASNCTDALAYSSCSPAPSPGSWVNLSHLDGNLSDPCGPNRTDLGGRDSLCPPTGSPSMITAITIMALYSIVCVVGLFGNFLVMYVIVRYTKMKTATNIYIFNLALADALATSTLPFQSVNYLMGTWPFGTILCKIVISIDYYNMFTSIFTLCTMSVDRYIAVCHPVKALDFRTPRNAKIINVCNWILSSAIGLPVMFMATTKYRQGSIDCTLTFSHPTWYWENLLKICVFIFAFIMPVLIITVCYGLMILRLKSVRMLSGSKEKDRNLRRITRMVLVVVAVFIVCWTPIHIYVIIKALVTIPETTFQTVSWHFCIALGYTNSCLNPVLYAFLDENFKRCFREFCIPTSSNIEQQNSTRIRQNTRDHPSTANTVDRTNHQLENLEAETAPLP
T1 sequence (P41145 whole entry, the tested form may be a part): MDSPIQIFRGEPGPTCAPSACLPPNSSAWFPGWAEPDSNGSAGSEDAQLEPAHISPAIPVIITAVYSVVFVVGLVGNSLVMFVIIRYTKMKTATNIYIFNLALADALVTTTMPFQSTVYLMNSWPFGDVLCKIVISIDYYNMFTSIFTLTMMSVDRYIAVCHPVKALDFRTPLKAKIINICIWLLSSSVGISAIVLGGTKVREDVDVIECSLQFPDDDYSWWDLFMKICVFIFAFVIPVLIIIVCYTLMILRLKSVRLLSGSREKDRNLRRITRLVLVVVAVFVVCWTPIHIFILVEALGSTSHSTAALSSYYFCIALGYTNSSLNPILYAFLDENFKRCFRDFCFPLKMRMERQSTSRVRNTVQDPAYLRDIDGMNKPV

CN1/C(=C/C=C/C2=[N+](CCCCCC(=O)NCCCNC(=N)Nc3ccc4[nH]c5c(c4c3)C[C@@]3(O)[C@H]4Cc6ccc(O)c7c6[C@@]3(CCN4CC3CC3)[C@H]5O7)c3ccc(S(=O)(=O)[O-])cc3C2(C)C)C(C)(C)c2cc(S(=O)(=O)O)ccc21 was tested, and the Activity [1] was 25%, the Kd [2] was 18.8 nM and the Activity [3] was 51%. For the same compound, the Activity [4] was “inactive”, the TIME [5] was < 2.78e-05 h and the Ratio Ki (Homo sapiens [6]) was 4. The Ki [7] was 8.6 nM, the Activity [8] was 16% and the Ki [9] was 31 nM. The Activity [10] was “Active”, the Activity [11] was 8% and the Ratio Ki (Homo sapiens [12]) was 44. It also gave a Ki (Mu-type opioid receptor) of 380 nM.

In the case of CN1/C(=C/C=C/C2=[N+](CCCCCC(=O)NCC(=O)NCC(=O)NCC(=O)NCC(=O)NCCCNC(=N)Nc3ccc4[nH]c5c(c4c3)C[C@@]3(O)[C@H]4Cc6ccc(O)c7c6[C@@]3(CCN4CC3CC3)[C@H]5O7)c3ccc(S(=O)(=O)[O-])cc3C2(C)C)C(C)(C)c2cc(S(=O)(=O)O)ccc21, the Activity [4] is reported as “inactive”, the Ratio Ki (Homo sapiens [6]) is reported as 88 and the Ki [7] is reported as 3.2 nM. The Ki [9] was 280 nM, the Activity [10] was “inactive” and the Ratio Ki (Homo sapiens [12]) was 34. It also gave a Ki (Mu-type opioid receptor) of 110 nM.

With CN1/C(=C/C=C/C=C/C2=[N+](CCCCCC(=O)NCC(=O)NCC(=O)NCCCNC(=N)Nc3ccc4[nH]c5c(c4c3)C[C@@]3(O)[C@H]4Cc6ccc(O)c7c6[C@@]3(CCN4CC3CC3)[C@H]5O7)c3ccc(S(=O)(=O)[O-])cc3C2(C)C)C(C)(C)c2cc(S(=O)(=O)O)ccc21 the Activity [4] was “inactive”, the Ratio Ki (Homo sapiens [6]) was 100 and the Ki [7] was 1.1 nM. For the same compound, the Ki [9] was 106 nM, the Activity [13] was > 90% and the Activity [10] was “inactive”. For the same compound, the Ratio Ki (Homo sapiens [12]) was 91 and the Ki (Mu-type opioid receptor) was 100 nM.

CN1/C(=C/C=C/C=C/C2=[N+](CCCCCC(=O)NCC(=O)NCC(=O)NCC(=O)NCC(=O)NCCCNC(=N)Nc3ccc4[nH]c5c(c4c3)C[C@@]3(O)[C@H]4Cc6ccc(O)c7c6[C@@]3(CCN4CC3CC3)[C@H]5O7)c3ccc(S(=O)(=O)[O-])cc3C2(C)C)C(C)(C)c2cc(S(=O)(=O)O)ccc21 was tested, and the Kd [2] was 4.8 nM, the Activity [4] was “inactive” and the Ratio Ki (Homo sapiens [6]) was 107. For the same compound, the Ki [7] was 1.8 nM, the Ki [9] was 193 nM and the Activity [13] was > 90%. For the same compound, the Activity [10] was “inactive”, the Ratio Ki (Homo sapiens [12]) was 74 and the Ki (Mu-type opioid receptor) was 133 nM.

In the case of CN1/C(=C/C=C/C=C/C2=[N+](CCCCCC(=O)NCCCNC(=N)Nc3ccc4[nH]c5c(c4c3)C[C@@]3(O)[C@H]4Cc6ccc(O)c7c6[C@@]3(CCN4CC3CC3)[C@H]5O7)c3ccc(S(=O)(=O)[O-])cc3C2(C)C)C(C)(C)c2cc(S(=O)(=O)O)ccc21, the TIME [14] is reported as < 2.78e-05 h, the Kd [2] is reported as 9.5 nM and the Activity [4] is reported as “inactive”. It also gave a Ratio Ki (Homo sapiens [6]) of 28, a Ki [7] of 1.4 nM and a Ki [9] of 39 nM. The Activity [13] was > 90%, the Activity [10] was “Active” and the Ratio Ki (Homo sapiens [12]) was 29. The Ki (Mu-type opioid receptor) was 40 nM.
